Data as given in ChEMBL document CHEMBL1133603, “Synthesis and antimalarial activity of artemisinin derivatives containing an amino group” (2000).
Several values for one entry are separate records, joined by “and”; a condition that tells them apart may be missing. Identical values can stand only once.

Assays:
Plasmodium berghei [1] = assay: Antimalarial activity against Plasmodium berghei K173 after peroral dose
Plasmodium berghei [2] = assay: Antimalarial activity against Plasmodium berghei […] after subcutaneous dose; type: functional
In short: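 Mice inoculated intraperitoneally on day 0 with 1.5 × 107 P. berghei K173 parasitized cells. Test agents dissolved or ground in water or peanut oil, given once daily D0–D3 at 0.625, 1.25, 2.5, 5 and 10 mg/kg, orally or subcutaneously. Blood smears taken D4, stained and examined by microscopy.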

Monkey [3] = assay: Mean time for 90% reduction in parasitaemia at a dose of 3.16 mg/kg/day after oral administration on Plasmodium knowlesi in rhesus monkeys (7-day treatment); type: functional, Cercopithecidae
In short: (§1)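 Rhesus monkeys inoculated intravenously on D0 with 2 × 107 P. knowlesi. Compounds given orally once daily D0–D6 (7-day treatment) at 3.16 or 10.0 mg/kg/day, as stated per line. Parasitaemia followed to assess clearance rapidity; cure or recrudescence also recorded.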

Plasmodium berghei [4] = assay: Antimalarial activity against Plasmodium berghei K173 after peroral dose; remark: listed apart in the source
Monkey [5] = assay: Mean time for 50% reduction in parasitaemia at a dose of 3.16 mg/kg/day after oral administration on Plasmodium knowlesi in rhesus monkeys (7-day treatment); type: functional, Cercopithecidae
In short: as §1

Monkey [6] = assay: Time of clearance after oral administration on Plasmodium knowlesi in rhesus monkeys (7-day treatment); type: functional, Cercopithecidae
In short: as §1

Monkey [7] = assay: Percent parasitaemia before treatment at a dose of 10 mg/kg/day after oral administration on Plasmodium knowlesi in rhesus monkeyss (7-day treatment); type: functional, Cercopithecidae
In short: as §1

Monkey [8] = assay: Mean time for 50% reduction in parasitaemia at a dose of 10 mg/kg/day after oral administration on Plasmodium knowlesi in rhesus monkeys (7-day treatment); type: functional, Cercopithecidae
In short: as §1

Monkey [9] = assay: Mean time for 90% reduction in parasitaemia at a dose of 10 mg/kg/day after oral administration on Plasmodium knowlesi in rhesus monkeys (7-day treatment); type: functional, Cercopithecidae
In short: as §1

Monkey [10] = assay: Percent parasitaemia before treatment at a dose of 10 mg/kg/day after oral administration on Plasmodium knowlesi in rhesus monkeys (7-day treatment); type: functional, Cercopithecidae
In short: as §1

Monkey [11] = assay: Percent parasitaemia before treatment at a dose of 3.16 mg/kg/day after oral administration on Plasmodium knowlesi in rhesus monkeys (7-day treatment); type: functional, Cercopithecidae
In short: as §1

Structure (SMILES)	SD90 (Plasmodium berghei [1])	SD50 (Plasmodium berghei [2])	SD90 (Plasmodium berghei [2])	Reduction (Monkey [3])	SD50 (Plasmodium berghei [4])	Reduction (Monkey [5])	Parasite_Clearance_time (Monkey [6])	Parasitemia (Monkey [7])	Reduction (Monkey [8])	Reduction (Monkey [9])	Parasitemia (Monkey [10])	Parasitemia (Monkey [11])
C[C@@H]1CCC2[C@@H](C)[C@@H](OCCNCCO)O[C@@H]3O[C@@]4(C)CCC1[C@@]23OO4.O=C(O)/C=C\C(=O)O (stereo partly specified)	5.08 mg/kg/day	27.66 mg/kg/day	165.96 mg/kg/day	11.38 h	1.74 mg/kg/day	4.5 h	52 h	74%				
C[C@@H]1CCC2[C@@H](C)[C@@H](OCCN3CCOCC3)O[C@@H]3O[C@@]4(C)CCC1[C@@]23OO4.O=C(O)/C=C\C(=O)O (stereo partly specified)	7.29 mg/kg/day				1.82 mg/kg/day							
C[C@@H]1CCC2[C@@H](C)[C@@H](OCCN(C)C)O[C@@H]3O[C@@]4(C)CCC1[C@@]23OO4.O=C(O)C(=O)O (stereo partly specified)	4.71 mg/kg/day	24.57 mg/kg/day	255.83 mg/kg/day	12.09 h	1.61 mg/kg/day	5.29 h	44 h		6.25 h	13.98 h	42.5%	51.5%
C[C@@H]1CCC2[C@@H](C)[C@@H](OCCCN3CCOCC3)O[C@@H]3O[C@@]4(C)CCC1[C@@]23OO4.O=C(O)/C=C\C(=O)O (stereo partly specified)	5.28 mg/kg/day	5.57 mg/kg/day	302.49 mg/kg/day	11.8 h	1.82 mg/kg/day	5.19 h	40 h					
C[C@@H]1CCC2[C@@H](C)[C@@H](OCCN3CCOCC3)O[C@@H]3O[C@@]4(C)CCC1[C@@]23OO4.O=C(O)C(=O)O (stereo partly specified)	5.26 mg/kg/day				1.61 mg/kg/day							
C[C@@H]1CCC2[C@@H](C)[C@@H](OCCCN3CCOCC3)O[C@@H]3O[C@@]4(C)CCC1[C@@]23OO4.O=C(O)/C=C/C(=O)O (stereo partly specified)	11.19 mg/kg/day				1.33 mg/kg/day							
CCN(CC)CCO[C@H]1O[C@@H]2O[C@@]3(C)CCC4[C@H](C)CCC([C@H]1C)[C@]42OO3.O=C(O)C(=O)O (stereo partly specified)		24.57 mg/kg/day	255.83 mg/kg/day	11.38 h		4.5 h	52 h					
C[C@H]1C(OC(=O)CCC(=O)O)O[C@@H]2O[C@@]3(C)CCC4[C@H](C)CCC1[C@]42OO3 (stereo partly specified)	23.39 mg/kg/day			13.3 h	6.33 mg/kg/day	7.84 h	50 h and 54 h		8.21 h	13.74 h	35%	42.7%
